Test results published in paper PMC5091360 (Science Advances, 2016).

Experiments:
PDGFR-β = settings: such as in the case of sunitinib and PDGFR-β; cited from earlier work
HUVECs = experiment: endothelial tube formation in Matrigel; format: cell-based, human; settings: peptide 500 μg/ml in Matrigel
In short: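 HUVECs (1.5 × 10^4 per well) plated on Matrigel containing 1% DMSO, with or without peptide (500 μg/ml) in the gel. Cells kept in RPMI 1640 with VEGF-A (30 ng/ml) or VEGF-C (100 ng/ml). Tubes counted per field at 4× by bright-field microscopy. Triplicate wells; two independent experiments; Student's t test.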

[1] = system: IgD2-3 domains from human VEGFR-3; experiment: phage PCAIWF binding to recombinant VEGFR-3 IgD2-3; settings: peptide 100 μg/ml; FLISA, duplicate wells
[2] = system: ERK1/2 pathway in lymphatic endothelial cells (LECs); experiment: ERK1/2 phosphorylation in lymphatic endothelial cells; format: cell-based, human; settings: 10 min, 37°C
In short: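 Human dermal lymphatic microvascular endothelial cells were cultured overnight in EBM2 with 2% FBS, then starved 18 h in EBM2 with 0.2% BSA. They were stimulated with VEGF-A, VEGF-C or FGF-1, with or without test peptide or scrambled peptide (30 μg/ml). Lysates were immunoblotted for total and phospho-ERK1/2 using infrared-dye secondaries, and the phospho/total intensity ratio was taken. Two experiments were run; ANOVA with Tukey.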

[3] = system: IgD2 domain from human VEGFR-3; experiment: phage PCAIWF binding to recombinant VEGFR-3 IgD2; settings: peptide 100 μg/ml; FLISA, duplicate wells
human VEGFR-1 = experiment: FLISA binding assay, NRP-1 to VEGFR-1; settings: human NRP-1, FLISA
In short: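 Human VEGFR-1 extracellular domain coated at 200 ng per well in PBS overnight at 4°C, then blocked with Odyssey blocking buffer. Wells incubated with NRP-1 or NRP-2 in PBS with 10% (v/v) DMSO and 10% blocking buffer, with or without peptide (100 μg/ml). Bound NRP detected with goat anti-NRP-1 or anti-NRP-2 serum (1:100), then IRDye 680LT anti-goat, by infrared scanning. Duplicate wells; ANOVA with Tukey.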

VEGFR-1 [4] = settings: read-out: Kd, NRP-1 to VEGFR-1; cited from earlier work
NRP-2 = experiment: phage binding assay, immobilized NRP-2; settings: 10^8 TU in 50 μl PBS, 2 hours, room temperature; triplicate plating
VEGFR-2 = experiment: phage binding assay, immobilized VEGFR-2; settings: 10^8 TU in 50 μl PBS, 2 hours, room temperature; triplicate plating
human VEGFR-3 = experiment: phage binding assay, immobilized human VEGFR-3; settings: 10^8 TU in 50 μl PBS, 2 hours, room temperature; control insertless phage Fd; colony count or phage-FLISA; triplicate plating
mouse VEGFR-3 = experiment: phage binding assay, immobilized mouse VEGFR-3; settings: 10^8 TU in 50 μl PBS, 2 hours, room temperature; control insertless phage Fd; colony count or phage-FLISA; triplicate plating
VEGFR-1 [5] = experiment: phage binding assay, immobilized VEGFR-1; settings: 10^8 TU in 50 μl PBS, 2 hours, room temperature; triplicate plating
NRP-1 = experiment: phage binding assay, immobilized NRP-1; settings: 10^8 TU in 50 μl PBS, 2 hours, room temperature; triplicate plating
[6] = clinical studies; cited from earlier work
VEGF family = settings: cited from earlier work
rat NRP-2 = target: T1, rat NRP-2 (rat, UniProt O35276); experiment: ELISA
T1 sequence: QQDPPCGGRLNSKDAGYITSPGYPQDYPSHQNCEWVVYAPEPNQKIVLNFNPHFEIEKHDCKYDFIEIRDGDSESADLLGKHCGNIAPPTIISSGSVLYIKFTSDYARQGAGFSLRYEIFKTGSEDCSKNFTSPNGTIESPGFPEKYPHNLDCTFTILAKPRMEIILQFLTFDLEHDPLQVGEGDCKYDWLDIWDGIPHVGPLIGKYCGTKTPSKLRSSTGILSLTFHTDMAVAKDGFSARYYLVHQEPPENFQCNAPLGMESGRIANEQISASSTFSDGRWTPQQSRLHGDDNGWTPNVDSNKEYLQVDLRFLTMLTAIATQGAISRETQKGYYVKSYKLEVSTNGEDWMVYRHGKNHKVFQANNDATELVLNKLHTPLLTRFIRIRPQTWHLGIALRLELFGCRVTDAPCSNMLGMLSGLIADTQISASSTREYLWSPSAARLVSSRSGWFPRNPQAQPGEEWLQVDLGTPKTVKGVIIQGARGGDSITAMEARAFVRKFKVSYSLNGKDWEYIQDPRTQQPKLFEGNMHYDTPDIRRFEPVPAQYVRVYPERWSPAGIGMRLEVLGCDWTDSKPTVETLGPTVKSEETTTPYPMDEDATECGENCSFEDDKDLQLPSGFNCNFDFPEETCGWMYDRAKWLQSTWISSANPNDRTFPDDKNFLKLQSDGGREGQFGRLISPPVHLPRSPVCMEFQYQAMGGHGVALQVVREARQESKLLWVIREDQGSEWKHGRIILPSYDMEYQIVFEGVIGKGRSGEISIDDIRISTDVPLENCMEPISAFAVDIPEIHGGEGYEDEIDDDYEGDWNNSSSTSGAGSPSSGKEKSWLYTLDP

VEGFR-3 [7] = target: T2, VEGFR-3 (Mus musculus, UniProt P35917); experiment: competition assay, binding of phage PCAIWF to immobilized VEGFR-3; settings: VEGF-A or VEGF-C (10 ng/ml); triplicate plating
T2 sequence (P35917 25-770): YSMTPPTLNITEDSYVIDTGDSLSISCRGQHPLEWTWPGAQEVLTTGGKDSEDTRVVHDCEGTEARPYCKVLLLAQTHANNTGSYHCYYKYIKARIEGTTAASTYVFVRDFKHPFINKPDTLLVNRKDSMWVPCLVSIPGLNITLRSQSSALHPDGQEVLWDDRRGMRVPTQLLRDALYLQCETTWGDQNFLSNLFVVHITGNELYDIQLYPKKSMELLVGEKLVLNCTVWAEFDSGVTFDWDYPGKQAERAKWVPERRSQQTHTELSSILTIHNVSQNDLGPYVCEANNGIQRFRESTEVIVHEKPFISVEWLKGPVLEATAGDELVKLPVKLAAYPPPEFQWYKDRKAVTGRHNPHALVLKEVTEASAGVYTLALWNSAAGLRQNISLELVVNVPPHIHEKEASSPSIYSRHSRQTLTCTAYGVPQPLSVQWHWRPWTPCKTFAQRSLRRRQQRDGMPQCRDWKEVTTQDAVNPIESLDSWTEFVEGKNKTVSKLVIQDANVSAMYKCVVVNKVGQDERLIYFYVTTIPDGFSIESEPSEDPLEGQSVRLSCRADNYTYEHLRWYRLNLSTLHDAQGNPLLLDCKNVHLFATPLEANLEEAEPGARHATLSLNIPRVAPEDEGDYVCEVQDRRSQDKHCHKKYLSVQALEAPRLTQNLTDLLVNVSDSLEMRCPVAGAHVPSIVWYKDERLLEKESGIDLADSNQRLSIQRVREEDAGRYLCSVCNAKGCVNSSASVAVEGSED

[8] = system: IgD2 domain from human VEGFR-3; experiment: VEGF-C binding to recombinant VEGFR-3 IgD2; settings: FLISA, no peptide, duplicate wells
[9] = system: IgD2-3 domains from human VEGFR-3; experiment: VEGF-C binding to recombinant VEGFR-3 IgD2-3; settings: FLISA, no peptide, duplicate wells
VEGFR-3 [10] = target: T2, VEGFR-3; experiment: competition assay, binding of phage WVCSGG to immobilized VEGFR-3; settings: VEGF-C or VEGF-A in competition

Molecule: CCN(CC)CCNC(=O)c1c(C)[nH]c(/C=C2\C(=O)Nc3ccc(F)cc32)c1C [sunitinib]
- side effects (PDGFR-β): cardiotoxicity

Molecule: IFCAPW
- inhibition of tube formation, VEGF-A stimulated (in words) (HUVECs; VEGF-A 30 ng/ml): not by the control scramble peptide
- inhibition of tube formation, VEGF-C stimulated (in words) (HUVECs; VEGF-C 100 ng/ml): not by the control scramble peptide
- inhibition of phage PCAIWF binding to IgD2-3 by synthetic peptide [1]: not by the control peptide
- effect on FGF-1 induced phosphorylation of ERK1/2 ([2]; FGF-1 100 ng/ml, peptide 30 μg/ml): no effect on this downstream signaling event
- effect on VEGF-A induced phosphorylation of ERK1/2 ([2]; VEGF-A 100 ng/ml, peptide 30 μg/ml): no effect on this downstream signaling event
- effect on VEGF-C induced phosphorylation of ERK1/2 ([2]; VEGF-C 100 ng/ml, peptide 30 μg/ml): no effect on this downstream signaling event
- inhibition of phage PCAIWF binding to IgD2 by synthetic peptide [3]: not by the control peptide

Molecule: NRP-1: neuropilin-1, co-receptor for VEGF
- NRP-1 binding to VEGFR-1 (human VEGFR-1): strong interaction
- Kd (VEGFR-1 [4]): ~1.8 nM

Molecule: PCAIWF [phage PCAIWF]
- phage binding to NRP-2 (NRP-2): not to the other receptors, VEGFR-1 and VEGFR-2 (Fig. 1, C and D), including the two other non-RTKs, NRP-1 and NRP-2
- phage binding to VEGFR-2 (VEGFR-2): not to the other receptors, VEGFR-1 and VEGFR-2
- phage binding to human VEGFR-3 (human VEGFR-3): both phages bound to mouse and human VEGFR-3
- phage binding to mouse VEGFR-3 (mouse VEGFR-3): both phages bound to mouse and human VEGFR-3
- phage binding to VEGFR-1 (VEGFR-1 [5]): not to the other receptors, VEGFR-1 and VEGFR-2
- phage binding to NRP-1 (NRP-1): not to the other receptors, VEGFR-1 and VEGFR-2 (Fig. 1, C and D), including the two other non-RTKs, NRP-1 and NRP-2

Molecule: aflibercept: ligand-binding domain of VEGFR-1 fused to an Ig constant region
- clinical efficacy in ophthalmology [6]: better efficacy compared to bevacizumab and ranibizumab
- VEGF family members targeted (VEGF family): will target multiple members of the VEGF family (VEGF-A, VEGF-B, and PlGF) but will miss others (VEGF-C and VEGF-D)

B1: human VEGFR-1 extracellular domain (Fc fusion) (Fc fusion)
chain: SKLKDPELSLKGTQHIMQAGQTLHLQCRGEAAHKWSLPEMVSKESERLSITKSACGRNGKQFCSTLTLNTAQANHTGFYSCKYLAVPTSKKKETESAIYIFISDTGRPFVEMYSEIPEIIHMTEGRELVIPCRVTSPNITVTLKKFPLDTLIPDGKRIIWDSRKGFIISNATYKEIGLLTCEATVNGHLYKTNYLTHRQTNTIIDVQISTPRPVKLLRGHTLVLNCTATTPLNTRVQMTWSYPDEKNKRASVRRRIDQSNSHANIFYSVLTIDKMQNKDKGLYTCRVRSGPSFKSVNTSVHIYDKAFITVKHRKQQVLETVAGKRSYRLSMKVKAFPSPEVVWLKDGLPATEKSARYLTRGYSLIIKDVTEEDAGNYTILLSIKQSNVFKNLTATLIVNVKPQIYEKAVSSFPDPALYPLGSRQILTCTAYGIPQPTIKWFWHPCNHNHSEARCDFCSNNEESFILDADSNMGNRIESITQRMAIIEGKNKMASTLVVADSRISGIYICIASNKVGTVGRNISFYITDVPNGFHVNLEKMPTEGEDLKLSCTVNKFLYRDVTWILLRTVNNRTMHYSISKQKMAITKEHSITLNLTIMNVSLQDSGTYACRARNVYTGEEILQKKEITIRDQEAPYLLRNLSDHTVAISSSTTLDCHANGVPEPQITWFKNNHKIQQEPGIILGPGSSTLFIERVTEEDEGVYHCKATNQKGSVESSAYLTVQGTSDKSNLE
- binding result (rat NRP-2): binds

B2: VEGF-C: VEGF family member, recombinant human ligand (protein)
chain: AHYNTEILKSIDNEWRKTQCMPREVCIDVGKEFGVATNTFFKPPCVSVYRCGGCCNSEGLQCMNTSTSYLSKTLFEITVPLSQGPKPVTISFANHTSCRCMSKLDVYRQVHSIIRR
- inhibition of phage PCAIWF binding to VEGFR-3 by growth factor (VEGFR-3 [7]): Only VEGF-C prevents the binding of phage PCAIWF to the receptor (Fig. 2A) in a dose-dependent manner
- VEGF-C binding to IgD2 [8]: binds to both recombinant ligand-binding domains IgD2
- VEGF-C binding to IgD2-3 [9]: binds to both recombinant ligand-binding domains IgD2 (Fig. 2F) and IgD2-3
- inhibition of phage WVCSGG binding to VEGFR-3 by growth factor (VEGFR-3 [10]): binding of phage WVCSGG to VEGFR-3 is also inhibited by VEGF-C
- phosphorylation of ERK1/2 upon growth factor stimulation ([2]; growth factor 100 ng/ml, 1% DMSO, heparin 10 U/ml): phosphorylation of ERK1/2 increases
